The record followed here is ChEMBL document CHEMBL1143430, “Synthesis and free radical scavenging activity of some new spiropyranocoumarins” (Bioorg Med Chem Lett, 2008).

Assay [1] concerns Radical scavenging activity. Kind of assay: Antioxidant activity assessed as DPPH free radical scavenging activity after 20 mins. The class given is functional. Put shortly:
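Test compound at 5–200 μM mixed with an equal volume of 200 μM DPPH in ethanol, incubated 20 min at room temperature; absorbance read at 517 nm (also at 30, 45 and 60 min). IC50 = concentration giving 50% inhibition of 200 μM DPPH, from linear regression over at least five concentrations in triplicate; mean ± SD of at least three experiments.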
Background: The DPPH test is a chemical assay of radical scavenging.

Assay [2] in a line: Antioxidant activity assessed as inhibition of xanthine-xanthine oxidase generated superoxide anion radical production at 0.5 mM. It is filed as functional. Put shortly: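 Superoxide generated enzymically by xanthine oxidase (0.07 U ml⁻¹, added to start the reaction) with 200 μM xanthine and 600 μM NBT in 0.1 phosphate buffer, pH 7.4. Read-out was the NBT reduction product.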

Structures are written as SMILES.

For `O=c1cc(O)c2ccc3c(c2o1)C=CC1(O3)C2CC3CC(C2)CC1C3` (configuration not stated), in assay [1], the IC50 (in general, the midpoint of a concentration-inhibition curve) turned out to be 130 µM. Also, the inhibition (in general, the change of the read-out against control, counted positive when it falls) in assay [2] worked out at 37.3%.

`O=c1cc(O)c2ccc3c(c2o1)[C@@H](O)[C@@H](O)C1(O3)C2CC3CC(C2)CC1C3` (some centres not stated): the IC50 in assay [1] was found to be 166 µM. The inhibition in assay [2] worked out at 48.3%.

On to `O=c1cc(O)c2ccc3c(c2o1)C=CC1(CCCCCC1)O3`, for which the IC50 in assay [1] worked out at 202 µM. In assay [2], the inhibition was less than 10%.

`O=c1cc(O)c2ccc3c(c2o1)C=CC1(CCCCC1)O3`: the IC50 in assay [1] was found to be 201 µM. For the same compound, the inhibition in assay [2] is less than 10%.

With `O=c1cc(O)c2ccccc2o1` [4-HYDROXYCOUMARINS], the IC50 in assay [1] is 124 µM. Moreover, the inhibition in assay [2] was determined as 19.4%.

`O=c1cc(O)c2ccc3c(c2o1)C=CC1(CCCC1)O3`: the IC50 in assay [1] was 182 µM. For the same compound, the inhibition in assay [2] was less than 10%.

For the compound `Cc1cc(C(C)(C)C)c(O)c(C(C)(C)C)c1` [BUTYLATED HYDROXYTOLUENE], the IC50 in assay [1] is 83.8 µM.

On to `O=c1cc(O)c2ccc3c(c2o1)[C@@H](O)[C@@H](O)C1(CCCCCC1)O3`, for which the IC50 in assay [1] came out at 158 µM. Also, in assay [2], the inhibition was 35.8%.

On to `Oc1ncnc2[nH]ncc12`, for which the inhibition in assay [2] was determined as 42.3%.

On to `O=c1cc(O)c2ccc3c(c2o1)[C@@H](O)[C@@H](O)C1(CCCC1)O3`, for which the half-inhibitory concentration (IC50) in assay [1] is 97.8 µM. Moreover, in assay [2], the inhibition worked out at 63.5%.

Regarding `O=c1cc(O)c2ccc3c(c2o1)[C@@H](O)[C@@H](O)C1(CCCCC1)O3`, the IC50 in assay [1] is 161 µM. For the same compound, in assay [2], the inhibition is 51.7%.

For `O=c1ccc2ccc(O)cc2o1` [UMBELLIFERONE], the half-maximal inhibitory concentration (IC50) in assay [1] is greater than 400 µM. Besides, the inhibition in assay [2] was determined as 32.6%.
